In ChEMBL document CHEMBL3227925, “Structure-activity relationship in a new series of atropine analogues. 1. N,N'-Disubstituted 6,7-diazabicyclo[3.2.2]nonane derivatives” (J Med Chem, 1979):
Where a name gives a salt, the structure may show the parent alone. Calls of active or inactive are those of the source. No cut-off for these calls is given here.

Experiments:
[1] = Antagonist activity at muscarinic acetylcholine receptor in guinea pig ileum assessed as inhibition of acetylcholine-induced contraction; type: tissue-based, Cavia porcellus
In short: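 Ileum segments (~2 cm) from freshly killed guinea pigs in a 10-mL organ bath of Tyrode solution at 37 °C, air-bubbled. Isotonic contractions recorded. Acetylcholine dose-response curves run without and with antagonist. Affinity constants calculated from the dose ratio. Values are means of two to four separate experiments ± SD.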

[2] = Toxicity in ip dosed mouse; type: organism-based; conditions: in vivo
In short: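 Preliminary LD50 determination in mice given the drugs intraperitoneally.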

Cavia porcellus [3] = organism: Cavia porcellus; assay: Competitive antagonist activity at muscarinic acetylcholine receptor in guinea pig ileum assessed as inhibition of acetylcholine-induced contraction at 1X10'-8 M; type: tissue-based
In short: (§1)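 Guinea pig ileum (~2 cm, freshly killed animals) in a 10-mL Tyrode bath at 37 °C, air-bubbled, isotonic lever recording. Acetylcholine dose-response curves recorded alone and with antagonist present at a single fixed concentration (1×10^-8 or 1.1×10^-8 M). The curves were compared for shift.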

[4] = Displacement of [3H]4-NMPB from muscarinic acetylcholine receptor in mouse brain; type: tissue-based
Cavia porcellus [5] = organism: Cavia porcellus; assay: Competitive antagonist activity at muscarinic acetylcholine receptor in guinea pig ileum assessed as inhibition of acetylcholine-induced contraction at 1.1X10'-8 M; type: tissue-based; in short: as §1

SMILES | Kd [1] [nM] | further results
CN1[C@@H]2CC[C@@H](C[C@H](OC(=O)C(CO)c3ccccc3)C2)N1C (stereo not given in full) | 0.091 | 
CN1[C@@H]2CC[C@@H](C[C@H](OC(=O)C(CO)c3ccccc3)C2)N1C (stereo in doubt; 1) | 1.7 | LD50 [2]: 150 mg/kg
CN1[C@@H]2CC[C@@H](C[C@H](OC(=O)C(CO)c3ccccc3)C2)N1C (stereo in doubt; 2) [listing 1 of 2 here] | 0.066 | 
CN1[C@@H]2CC[C@@H](C[C@H](OC(=O)C(CO)c3ccccc3)C2)N1C (stereo in doubt; 2) [listing 2 of 2 here] |  | inhibition (Cavia porcellus [3]): Active
CN1[C@@H]2CC[C@@H](C[C@H](OC(=O)C(CO)c3ccccc3)C2)N1C (stereo in doubt; 4) | 170 | 
CN1[C@@H]2CC[C@@H](C[C@H](OC(=O)C(CO)c3ccccc3)C2)N1C (stereo in doubt; 5) [listing 1 of 2 here] | 1.6 | Kd [4]: 2.1 nM
CN1[C@@H]2CC[C@@H](C[C@H](OC(=O)C(CO)c3ccccc3)C2)N1C (stereo in doubt; 5) [listing 2 of 2 here] |  | inhibition (Cavia porcellus [5]): Active
CN1[C@@H]2CC[C@H]1C[C@@H](OC(=O)C(CO)c1ccccc1)C2 (stereo not given in full) [ATROPINE SULFATE] | 0.49 | 
